# “Also recorded” adds a separate entry of the source. The star is where a group is joined. Biotin = O=C1N[C@H]2[C@H](CS[C@H]2CCCCC(=O)*)N1; Ahx = NCCCCCC(=O)O
# B1: BRC4 peptide (human BRCA2 BRC repeat 4, 35-mer) (peptide)
# peptide: KEPTLLGFHTASGKKVKIAKESLDKVKNLFDEKEQ
# modifications: N-terminal biotin attached through a 6-aminohexanoic acid spacer; C-terminal amide
# B2: BRC^45 chimaeric peptide (N-terminal 17 residues of BRC4 and C-terminal 18 residues of BRC5) (peptide)
# peptide: {Biotin-Ahx}-KEPTLLGFHTASGKKVKVSQTSLLEAKKWLREGIF-NH2
# SMILES: CC[C@H](C)[C@H](NC(=O)CNC(=O)[C@H](CCC(=O)O)NC(=O)[C@H](CCCNC(=N)N)NC(=O)[C@H](CC(C)C)NC(=O)[C@H](Cc1c[nH]c2ccccc12)NC(=O)[C@H](CCCCN)NC(=O)[C@H](CCCCN)NC(=O)[C@H](C)NC(=O)[C@H](CCC(=O)O)NC(=O)[C@H](CC(C)C)NC(=O)[C@H](CC(C)C)NC(=O)[C@H](CO)NC(=O)[C@@H](NC(=O)[C@H](CCC(N)=O)NC(=O)[C@H](CO)NC(=O)[C@@H](NC(=O)[C@H](CCCCN)NC(=O)[C@@H](NC(=O)[C@H](CCCCN)NC(=O)[C@H](CCCCN)NC(=O)CNC(=O)[C@H](CO)NC(=O)[C@H](C)NC(=O)[C@@H](NC(=O)[C@H](Cc1c[nH]cn1)NC(=O)[C@H](Cc1ccccc1)NC(=O)CNC(=O)[C@H](CC(C)C)NC(=O)[C@H](CC(C)C)NC(=O)[C@@H](NC(=O)[C@@H]1CCCN1C(=O)[C@H](CCC(=O)O)NC(=O)[C@H](CCCCN)NC(=O)CCCCCNC(=O)CCCC[C@@H]1SC[C@@H]2NC(=O)N[C@@H]21)[C@@H](C)O)[C@@H](C)O)C(C)C)C(C)C)[C@@H](C)O)C(=O)N[C@@H](Cc1ccccc1)C(N)=O
# B3: 60-mer ssDNA (ssDNA)
# DNA: TACTGCCATTCTGTATCGCTTATCGAGTAGTTACCTGCCTAGCATTGCCACTCATAGCCT
# B4: 60-mer dsDNA (dsDNA)
# DNA 1: B3 DNA
# DNA 2: AGGCTATGAGTGGCAATGCTAGGCAGGTAACTACTCGATAAGCGATACAGAATGGCAGTA
# Legend:
# [1] = tested on: RAD51; conditions: in contrast to BRC4; ref [20],[21],[39]; cited from earlier work
# [2] = tested on: RAD51-dsDNA filament; experiment: EMSA of RAD51 nucleoprotein filament formation on dsDNA; format: biochemical, human; conditions: RAD51 2 µM, result in words
# Procedure, shortened: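 Untagged RAD51 (2 µM) was pre-incubated with BRC peptides at stated µM concentrations for 10 min on ice. Complexes were resolved on 0.5% agarose in TAE (50 mA, 4 h, 4°C) and phosphorimaged.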
# [3] = tested on: mCherry-RAD51^WT; experiment: Bio-BRC4 pull-down from DT40 whole-cell extract: mCherry-RAD51^WT; format: binding, human; conditions: lysates of untreated DT40 cells; streptavidin magnetic beads; western blot
# Procedure, shortened: (§1)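 Lysates from untreated Rad51−/− DT40 cells (no doxycycline) expressing mCherry-tagged wild-type or mutant human RAD51 alongside wild-type HsRAD51Tet off were incubated with BRC4 peptide. The peptide carried an N-terminal biotin on a 6-aminohexanoic acid spacer and a C-terminal amide, was HPLC-purified to 95%, and was bound to streptavidin-coated magnetic beads. Captured RAD51 species were detected by SDS–PAGE and immunoblotting.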
# [4] = tested on: mCherry-RAD51 RAD51^LL-EE; experiment: Bio-BRC4 pull-down from DT40 whole-cell extract: mCherry-RAD51^LL-EE; format: binding, human; conditions: lysates of untreated DT40 cells also expressing HsRAD51^Tet off; western blot
# Procedure, shortened: as §1
# [5] = tested on: mCherry-RAD51 RAD51^LLRR-EEAA; experiment: Bio-BRC4 pull-down from DT40 whole-cell extract: mCherry-RAD51^LLRR-EEAA; format: binding, human; conditions: lysates of untreated DT40 cells also expressing HsRAD51^Tet off; western blot
# Procedure, shortened: as §1
# [6] = tested on: BRC4–RAD51 interaction; format: binding, human; conditions: competitive ELISA; comparison in words
# Procedure, shortened: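 Solid-phase BRC4 peptide was bound by recombinant full-length human RAD51 in solution. The RAD51 was thrombin-cleaved overnight at 22°C from GST-RAD51 expressed in E. coli BL21, then dialysed into PBS. Wild-type or mutant biotinylated BRC peptides were added as soluble competitors. Absorbance is given as mean percentage (SEM) of triplicates, normalised to the positive control without soluble inhibitor.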
# [7] = target: T1, Recombinant full-length RAD51, cleaved from GST-RAD51 (human, UniProt Q06609 1-339); experiment: ELISA
# T1 sequence (looked up): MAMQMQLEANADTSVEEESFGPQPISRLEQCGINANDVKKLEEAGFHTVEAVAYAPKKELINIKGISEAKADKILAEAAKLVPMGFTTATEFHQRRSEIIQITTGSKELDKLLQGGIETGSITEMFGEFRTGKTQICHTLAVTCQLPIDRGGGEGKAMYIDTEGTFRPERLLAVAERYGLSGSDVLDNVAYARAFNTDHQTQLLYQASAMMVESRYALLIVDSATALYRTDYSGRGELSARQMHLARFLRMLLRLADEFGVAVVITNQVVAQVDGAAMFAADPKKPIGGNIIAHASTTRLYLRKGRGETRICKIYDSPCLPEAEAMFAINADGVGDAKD
# [8] = target: T2, Untagged recombinant RAD51 (human, UniProt Q06609 1-339); experiment: native gel or EMSA
# T2 sequence (looked up): T1 sequence (looked up)
# [9] = target: T3, RAD51 (WT) (Homo sapiens, UniProt Q06609 1-339); experiment: streptavidin-bead pull-down
# T3 chain: T1 sequence (looked up)
# [10] = target: RAD51 R250A (Homo sapiens, UniProt Q06609 1-339, R250A); experiment: streptavidin-bead pull-down
molecule,measurement,setting,value
IENSALAFYTSCSRKTSVSQTSLLEAKKWLREGIF [BRC5],affinity for RAD51 among the human BRC repeats,[1],lowest affinity
KEPTLLGFHTASGKKVKIAKESLDKVKNLFDEKEQ [BRC4],inhibition of complex (filament) formation at higher concentrations,[2],filament formation is prevented
same,pull-down of mCherry-RAD51^WT by Bio-BRC4,[3],can also be pulled-down by Bio-BRC4
same,pull-down of mCherry-RAD51^LL-EE by Bio-BRC4,[4],defective in binding to Bio-BRC4
same,pull-down of mCherry-RAD51^LLRR-EEAA by Bio-BRC4,[5],defective in binding to Bio-BRC4
KEPTLLGFHTASGKKVKVSQTSLLEAKKWLREGIF [BRC^45],potency at competing the BRC4–RAD51 interaction relative to another peptide,[6],more potent than BRC4
same,inhibition of complex (filament) formation at higher concentrations,[2],inhibits complex formation when present in higher amounts
same,permissive (super-shift) and inhibitory behaviours in the EMSA,[2],exhibits both behaviours; also recorded: Concentration dependent super-shift and subsequent inhibition of filament formation
B1,binding result,[7],binds
B2,binding result,[7],binds
same,binding result,[8],binds
B3,binding result,[9],binds
same,binding result,[10],binds
B4,binding result,[9],binds
same,binding result,[10],binds
